Test results taken from ChEMBL document CHEMBL2412955, “Synthesis and antibacterial activities of N-substituted-glycinyl 1H-1,2,3-triazolyl oxazolidinones” (2013).
≈ marks a conversion by molar mass, not a printed value.

Key:
Format in all cases: functional
Staphylococcus aureus [1] = assay: Antibacterial activity against Staphylococcus aureus ATCC 25923 after 18 hrs by […] in presence of human plasma; conditions: ATCC 25923, Plasma
Procedure, shortened: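 To gauge plasma protein binding and/or plasma instability, MIC was determined in Mueller-Hinton broth containing 50% human plasma. Linezolid served as a reference agent. Ratio compares this MIC with the MIC obtained without plasma.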

Enterococcus [2] = assay: Antibacterial activity against vancomycin-resistant Enterococcus after 18 hrs by NCCLS agar dilution method
Procedure, shortened: (§1)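 Clinical isolates were tested by agar dilution on Mueller-Hinton agar with drug dilutions from 0.12 to 64 µg/ml. Test compounds were dissolved in 80% DMSO in water. Final inoculum was 10^7 CFU/ml, incubated at 35 °C for 18 h. MIC was the lowest concentration inhibiting visible growth.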

Streptococcus pneumoniae = assay: Antibacterial activity against penicillin-resistant Streptococcus pneumoniae after 18 hrs by NCCLS agar dilution method
Procedure, shortened: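 Agar dilution was run on Mueller-Hinton agar supplemented with 5% sheep blood, with drug dilutions from 0.12 to 64 µg/ml. Test compounds were dissolved in 80% DMSO in water. Final inoculum was 10^7 CFU/ml, incubated at 35 °C for 18 h. MIC was the lowest concentration preventing visible growth.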

Staphylococcus [3] = assay: Antibacterial activity against methicillin-resistant coagulase-negative Staphylococcus after 18 hrs by NCCLS agar dilution method; procedure, shortened: as §1
Haemophilus influenzae = assay: Antibacterial activity against Haemophilus influenzae ATCC 49247 after 18 hrs by NCCLS agar dilution method; conditions: ATCC 49247, 18 h
Procedure, shortened: (§2)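 NCCLS agar dilution on Mueller-Hinton agar with 5% sheep blood added to support growth. Drug dilutions 0.12–64 µg/ml. Test agents in 80% DMSO in water, linezolid in 40% water in ethanol. Final inoculum 10^7 CFU/ml, 18 h at 35 °C. MIC read as the lowest concentration with no visible growth.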

Moraxella catarrhalis = assay: Antibacterial activity against Moraxella catarrhalis ATCC 8176 after 18 hrs by NCCLS agar dilution method; conditions: ATCC 8176, 18 h; procedure, shortened: as §2
Staphylococcus [4] = assay: Antibacterial activity against methicillin-susceptible coagulase-negative Staphylococcus after 18 hrs by NCCLS agar dilution method; procedure, shortened: as §1
Staphylococcus aureus [5] = assay: Antibacterial activity against methicillin-resistant Staphylococcus aureus after 18 hrs by NCCLS agar dilution method; procedure, shortened: as §1
Staphylococcus aureus [6] = assay: Antibacterial activity against Staphylococcus aureus ATCC 25923 after 18 hrs by NCCLS agar dilution method; conditions: ATCC 25923, 18 h
Procedure, shortened: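 Plain Mueller-Hinton agar, agar dilution per NCCLS, concentrations 0.12–64 µg/ml. Test agents in 80% DMSO in water, linezolid in 40% water in ethanol, vancomycin in water. Final inoculum 10^7 CFU/ml, 35 °C for 18 h. MIC = lowest concentration inhibiting visible growth.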

Escherichia coli = assay: Antibacterial activity against Escherichia coli ATCC 25922 after 18 hrs by NCCLS agar dilution method; conditions: ATCC 25922, 18 h
Procedure, shortened: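 Agar dilution per NCCLS on Mueller-Hinton agar, drug dilutions 0.12–64 µg/ml. Linezolid dissolved in 40% water in ethanol, vancomycin in water, test agents in 80% DMSO in water. Inoculum 10^7 CFU/ml (final), incubated 35 °C for 18 h. MIC is the lowest concentration preventing visible growth.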

Staphylococcus aureus [7] = assay: Antibacterial activity against methicillin-susceptible Staphylococcus aureus after 18 hrs by NCCLS agar dilution method; procedure, shortened: as §1
Enterococcus [8] = assay: Antibacterial activity against vancomycin-susceptible Enterococcus after 18 hrs by NCCLS agar dilution method; procedure, shortened: as §1

| SMILES | MIC (Staphylococcus aureus [1]) [µg/mL] | MIC (Enterococcus [2]) [µg/mL] | MIC (Streptococcus pneumoniae) [µg/mL] | MIC (Staphylococcus [3]) [µg/mL] | MIC (Haemophilus influenzae) [µg/mL] | MIC (Moraxella catarrhalis) [µg/mL] | MIC (Staphylococcus [4]) [µg/mL] | MIC (Staphylococcus aureus [5]) [µg/mL] | MIC (Staphylococcus aureus [6]) [µg/mL] | MIC (Escherichia coli) [µg/mL] | MIC (Staphylococcus aureus [7]) [µg/mL] | MIC (Enterococcus [8]) [µg/mL] |
| --- | --- | --- | --- | --- | --- | --- | --- | --- | --- | --- | --- | --- |
| Cc1cn(C[C@H]2CN(c3ccc(N4CCN(C(=O)CNC(=O)OC(C)(C)C)CC4)c(F)c3)C(=O)O2)nn1 | 16 | 8 (≈ 15.5 µM) | 4 (≈ 7.73 µM) | 4 (≈ 7.73 µM) | ≥ 64 | 16 (≈ 30.9 µM) | 4 (≈ 7.73 µM) | 8 (≈ 15.5 µM) | 4 (≈ 7.73 µM) | > 64 | 4 (≈ 7.73 µM) | 4 (≈ 7.73 µM) |
| CC(=O)NCC(=O)N1CCN(c2ccc(N3C[C@H](Cn4cc(C)nn4)OC3=O)cc2F)CC1 | 8 | 4 (≈ 8.71 µM) | 1 (≈ 2.18 µM) | 2 (≈ 4.35 µM) | 32 (≈ 69.6 µM) | 16 (≈ 34.8 µM) | 2 (≈ 4.35 µM) | 2 (≈ 4.35 µM) | 4 (≈ 8.71 µM) | > 64 | 2 (≈ 4.35 µM) | 2 (≈ 4.35 µM) |
| Cc1cn(C[C@H]2CN(c3ccc(N4CCN(C(=O)CNC(=O)C(Cl)Cl)CC4)c(F)c3)C(=O)O2)nn1 | 16 | 4 (≈ 7.57 µM) | 2 (≈ 3.79 µM) | 4 (≈ 7.57 µM) | > 32 | 16 (≈ 30.3 µM) | 4 (≈ 7.57 µM) | 4 (≈ 7.57 µM) | 8 (≈ 15.1 µM) | > 64 | 4 (≈ 7.57 µM) | 4 (≈ 7.57 µM) |
| CC(C)(C)OC(=O)NCC(=O)N1CCN(c2ccc(N3C[C@H](Cn4ccnn4)OC3=O)cc2F)CC1 | 8 | 2 (≈ 3.97 µM) | 2 (≈ 3.97 µM) | 2 (≈ 3.97 µM) | > 64 | 32 (≈ 63.6 µM) | 2 (≈ 3.97 µM) | 2 (≈ 3.97 µM) | 4 (≈ 7.94 µM) | > 64 | 2 (≈ 3.97 µM) | 2 (≈ 3.97 µM) |
| CCOC(=O)CC(=O)NCC(=O)N1CCN(c2ccc(N3C[C@H](Cn4ccnn4)OC3=O)cc2F)CC1 | 16 | 8 (≈ 15.5 µM) | 2 (≈ 3.86 µM) | 4 (≈ 7.73 µM) | 64 (≈ 124 µM) | 32 (≈ 61.8 µM) | 4 (≈ 7.73 µM) | 4 (≈ 7.73 µM) | 8 (≈ 15.5 µM) | > 64 | 4 (≈ 7.73 µM) | 4 (≈ 7.73 µM) |
| CC(=O)NCC(=O)N1CCN(c2ccc(N3C[C@H](Cn4ccnn4)OC3=O)cc2F)CC1 | 8 | 2 (≈ 4.49 µM) | 1 (≈ 2.24 µM) | 2 (≈ 4.49 µM) | 64 (≈ 144 µM) | 32 (≈ 71.8 µM) | 2 (≈ 4.49 µM) | 4 (≈ 8.98 µM) | 4 (≈ 8.98 µM) | > 64 | 2 (≈ 4.49 µM) | 2 (≈ 4.49 µM) |
| Cc1cn(C[C@H]2CN(c3ccc(N4CCN(C(=O)CNC(=O)C(F)(F)F)CC4)c(F)c3)C(=O)O2)nn1 | 16 | 4 (≈ 7.79 µM) | 1 (≈ 1.95 µM) | 4 (≈ 7.79 µM) | 32 (≈ 62.3 µM) | 16 (≈ 31.2 µM) | 4 (≈ 7.79 µM) | 4 (≈ 7.79 µM) | 8 (≈ 15.6 µM) | > 64 | 4 (≈ 7.79 µM) | 4 (≈ 7.79 µM) |
| CCOC(=O)CC(=O)NCC(=O)N1CCN(c2ccc(N3C[C@H](Cn4cc(C)nn4)OC3=O)cc2F)CC1 | 16 | 4 (≈ 7.53 µM) | 4 (≈ 7.53 µM) | 4 (≈ 7.53 µM) | > 64 | > 64 | 4 (≈ 7.53 µM) | 4 (≈ 7.53 µM) | 8 (≈ 15.1 µM) | > 64 | 4 (≈ 7.53 µM) | 4 (≈ 7.53 µM) |
| O=C(NCC(=O)N1CCN(c2ccc(N3C[C@H](Cn4ccnn4)OC3=O)cc2F)CC1)c1ccco1 | 2 | 1 (≈ 2.01 µM) | 0.25 (≈ 0.503 µM) | 1 (≈ 2.01 µM) | 16 (≈ 32.2 µM) | 16 (≈ 32.2 µM) | 1 (≈ 2.01 µM) | 1 (≈ 2.01 µM) | 2 (≈ 4.02 µM) | > 64 | 1 (≈ 2.01 µM) | 1 (≈ 2.01 µM) |
